Activity calls are given as the source filed them.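 How the source made its calls: active means fitted curve reaches a 35% signal drop at a concentration no higher than twice the top valid dose, in duplicate at both wavelengths; inactive means the rest, including activity in the opposite direction.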
Assay: iron-limited Pseudomonas aeruginosa growth inhibition – whole organism, absorbance 405 nm, EDDHA, dry powder, set 8, dose response (AID 624102)
Conditions: P. aeruginosa with EDDHA, growth/pyoverdine A405, 24-30 h; series mostly up to 120 µM
Procedure, shortened: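 System: Pseudomonas aeruginosa strain ATCC 15692, whole bacterial cells. Quantity: bacterial inoculum at final OD600 of 0.0000005. Buffer or medium: succinate M9 medium, pH 7.0, with 2 µM EDDHA iron chelator. Schedule: bacterial growth with compound for 24-30 h at 37 °C. Technique: absorbance at 405 nm reflecting pyoverdine production.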

outcome, inactive:
N#Cc1cccc(C(C#N)c2ccc(F)cc2)n1 (centres undefined)
CN(C)CCCC(C#N)c1ccc(F)cc1 (centres undefined)
CCCCC(C#N)c1ccc(F)cc1 (centres undefined)
N#CC(c1ccc(Cl)cc1)c1ccccn1 (centres undefined)
N#CC(c1ccc(F)cc1)c1cccc(Cl)n1 (centres undefined)
CCCCC(c1ccc(Cl)cc1)c1nn[nH]n1 (centres undefined)
COCCNC(C#N)c1ccc(Cl)cc1 (centres undefined)
COCCC(C#N)c1ccc(F)cc1 (centres undefined)
CCCCC(C#N)c1ccccn1 (centres undefined)
N#CC1c2ccc(Cl)cc2CCc2cccnc21 (centres undefined)
CCCCC(C#N)c1ccc(F)cn1 (centres undefined)
CCCCC(C#N)c1ccc(Cl)cc1 (centres undefined)
CCCCC(C#N)c1ccc(Cl)cn1 (centres undefined)
N#CC(c1ccc(Cl)cc1)N1CCCC1 (centres undefined)
COCCOCCC(C#N)c1ccc(Cl)cc1 (centres undefined)
N#CC(c1ccc(C(F)(F)F)c(Cl)n1)c1ccccc1OC(F)(F)F (centres undefined)
Clc1ccc(C(c2cccc(Cl)n2)c2nn[nH]n2)cc1 (centres undefined)
COCCOCCC(C#N)c1ccc(F)cc1 (centres undefined)
COCCC(C#N)c1ccc(Cl)cc1 (centres undefined)
